Results published in ChEMBL document CHEMBL1921722, “In vitro and in vivo evaluation of select kahalalide F analogs with antitumor and antifungal activities” (Bioorg Med Chem, 2011).

How the values were obtained:
[1] = system: MDA-MB-435; assay: Cytotoxicity against human MDA-MB-435 cells assessed as cell growth at 800 nM by sulforhodamine B assay relative to control; format: functional; conditions: read-out: Activity
[2] = system: MDA-MB-435; assay: Cytotoxicity against human MDA-MB-435 cells by sulforhodamine B assay; format: functional
In short: (§1)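 NCI Developmental Therapeutics Program 60-cell-line human tumor panel screen, run at NCI. A single-concentration pre-screen was followed by a five-concentration dose-response in 10-fold steps. GI50 is the concentration that reduces growth of treated cells to half that of untreated control cells. TGI is the concentration that completely halts growth.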

[3] = system: NCI-H322M; assay: Cytotoxicity against human NCI-H322M cells assessed as cell growth at 8 uM by sulforhodamine B assay relative to control; format: functional; conditions: read-out: Activity
[4] = system: HOP-92; assay: Cytotoxicity against human HOP92 cells by sulforhodamine B assay; format: functional
In short: (§2)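 Run by the NCI Developmental Therapeutics Program on its 60-line human tumour cell panel using the standard procedure. Compounds went through a single-concentration prescreen first, and those active by NCI criteria went on to a five-concentration growth-inhibition test. GI50 is the concentration that cuts growth of treated cells to half that of untreated control cells.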

[5] = system: SF-539; assay: Cytotoxicity against human SF539 cells assessed as cell growth at 80 uM by sulforhodamine B assay relative to control; format: functional; conditions: read-out: Activity
[6] = system: A498; assay: Cytotoxicity against human A498 cells assessed as cell growth at 800 nM by sulforhodamine B assay relative to control; format: functional; conditions: read-out: Activity
In short: (§3)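 Run at NCI in the DTP 60-cell-line human tumor panel by standard procedure. Compounds were first screened at a single concentration, then tested at five tenfold-spaced concentrations. GI50 is the concentration reducing treated-cell growth to half that of untreated controls; TGI is the concentration completely halting growth.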

[7] = system: HCC 2998; assay: Cytotoxicity against human HCC2998 cells assessed as cell growth at 8 nM by sulforhodamine B assay relative to control; format: functional; conditions: read-out: Activity
[8] = system: HOP-62; assay: Cytotoxicity against human HOP62 cells assessed as cell growth at 800 nM by sulforhodamine B assay relative to control; format: functional; conditions: read-out: Activity
[9] = system: A498; assay: Cytotoxicity against human A498 cells assessed as cell growth at 80 uM by sulforhodamine B assay relative to control; format: functional; conditions: read-out: Activity; in short: as §3
[10] = system: HOP-62; assay: Cytotoxicity against human HOP62 cells by sulforhodamine B assay; format: functional; in short: as §2
[11] = system: SW-620; assay: Cytotoxicity against human SW620 cells by sulforhodamine B assay; format: functional; in short: as §1
[12] = system: ACHN; assay: Cytotoxicity against human ACHN cells by sulforhodamine B assay; format: functional; in short: as §3
[13] = system: NCI-H522; assay: Cytotoxicity against human NCI-H522 cells assessed as cell growth at 80 uM by sulforhodamine B assay relative to control; format: functional; conditions: read-out: Activity
[14] = system: HT-29; assay: Cytotoxicity against human HT-29 cells assessed as cell growth at 80 nM by sulforhodamine B assay relative to control; format: functional; conditions: read-out: Activity
[15] = system: MCF7; assay: Cytotoxicity against human MCF7 cells by sulforhodamine B assay; format: functional
[16] = system: EKVX; assay: Cytotoxicity against human EKVX cells assessed as cell growth at 8 uM by sulforhodamine B assay relative to control; format: functional; conditions: read-out: Activity
[17] = system: ACHN; assay: Cytotoxicity against human ACHN cells assessed as cell growth at 80 uM by sulforhodamine B assay relative to control; format: functional; conditions: read-out: Activity; in short: as §3
[18] = system: SW-620; assay: Cytotoxicity against human SW620 cells assessed as cell growth at 8 uM by sulforhodamine B assay relative to control; format: functional; conditions: read-out: Activity
[19] = system: K562; assay: Cytotoxicity against human K562 cells assessed as cell growth at 80 uM by sulforhodamine B assay relative to control; format: functional; conditions: read-out: Activity
[20] = system: OVCAR-5; assay: Cytotoxicity against human OVCAR5 cells assessed as cell growth at 80 uM by sulforhodamine B assay relative to control; format: functional; conditions: read-out: Activity
[21] = system: COLO 205; assay: Cytotoxicity against human COLO205 cells assessed as cell growth at 800 nM by sulforhodamine B assay relative to control; format: functional; conditions: read-out: Activity; in short: as §3
[22] = system: A498; assay: Cytotoxicity against human A498 cells assessed as cell growth at 8 uM by sulforhodamine B assay relative to control; format: functional; conditions: read-out: Activity; in short: as §3
[23] = system: COLO 205; assay: Cytotoxicity against human COLO205 cells by sulforhodamine B assay; format: functional; in short: as §3
[24] = system: PC-3; assay: Cytotoxicity against human PC3 cells assessed as cell growth at 800 nM by sulforhodamine B assay relative to control; format: functional; conditions: read-out: Activity
[25] = system: NCI-H226; assay: Cytotoxicity against human NCI-H226 cells assessed as cell growth at 8 nM by sulforhodamine B assay relative to control; format: functional; conditions: read-out: Activity
[26] = system: A549; assay: Cytotoxicity against human A549 cells by sulforhodamine B assay; format: functional; in short: as §3
[27] = system: SW-620; assay: Cytotoxicity against human SW620 cells assessed as cell growth at 8 nM by sulforhodamine B assay relative to control; format: functional; conditions: read-out: Activity
[28] = system: NCI-H226; assay: Cytotoxicity against human NCI-H226 cells assessed as cell growth at 8 uM by sulforhodamine B assay relative to control; format: functional; conditions: read-out: Activity
[29] = system: NCI-H23; assay: Cytotoxicity against human NCI-H23 cells assessed as cell growth at 8 uM by sulforhodamine B assay relative to control; format: functional; conditions: read-out: Activity
[30] = system: SK-OV-3; assay: Cytotoxicity against human SKOV3 cells assessed as cell growth at 8 uM by sulforhodamine B assay relative to control; format: functional; conditions: read-out: Activity
[31] = system: OVCAR-3; assay: Cytotoxicity against human OVCAR3 cells assessed as cell growth at 8 uM by sulforhodamine B assay relative to control; format: functional; conditions: read-out: Activity
[32] = system: NCI-H460; assay: Cytotoxicity against human NCI-H460 cells assessed as cell growth at 8 nM by sulforhodamine B assay relative to control; format: functional; conditions: read-out: Activity
[33] = system: SNB-75; assay: Cytotoxicity against human SNB75 cells assessed as cell growth at 800 nM by sulforhodamine B assay relative to control; format: functional; conditions: read-out: Activity
[34] = system: HCC 2998; assay: Cytotoxicity against human HCC2998 cells assessed as cell growth at 80 uM by sulforhodamine B assay relative to control; format: functional; conditions: read-out: Activity
[35] = system: TK-10; assay: Cytotoxicity against human TK10 cells by sulforhodamine B assay; format: functional; in short: as §1
[36] = system: Mus musculus; assay: Acute toxicity in athymic nude mouse assessed as mortality at 400 mg/kg, […] after 19 days; format: organism-based; design: dose 400 mg/kg, route intraperitoneal; conditions: in vivo, ip, 456 h
[37] = system: NCI/ADR-RES; assay: Cytotoxicity against human NCI/ADR-RES cells assessed as cell growth at 800 nM by sulforhodamine B assay relative to control; format: functional; conditions: read-out: Activity
[38] = system: U-251; assay: Cytotoxicity against human U251 cells assessed as cell growth at 80 nM by sulforhodamine B assay relative to control; format: functional; conditions: read-out: Activity
[39] = system: SR; assay: Cytotoxicity against human SR cells assessed as cell growth at 8 nM by sulforhodamine B assay relative to control; format: functional; conditions: read-out: Activity
[40] = system: M14; assay: Cytotoxicity against human M14 cells assessed as cell growth at 80 nM by sulforhodamine B assay relative to control; format: functional; conditions: read-out: Activity
[41] = system: BT-549; assay: Cytotoxicity against human BT549 cells assessed as cell growth at 800 nM by sulforhodamine B assay relative to control; format: functional; conditions: read-out: Activity; in short: as §3

`C/C=C1\NC(=O)[C@H](Cc2ccccc2)NC(=O)[C@@H](C(C)C)NC(=O)[C@@H]([C@@H](C)CC)NC(=O)[C@H](NC(=O)[C@H](NC(=O)[C@H](CCCNCc2ccc(F)c(C)c2)NC(=O)[C@H]2CCCN2C(=O)[C@H](NC(=O)[C@@H](NC(=O)[C@@H](NC(=O)[C@H](NC(=O)CCCC(C)C)C(C)C)[C@@H](C)O)C(C)C)C(C)C)[C@@H](C)CC)[C@@H](C)OC(=O)[C@H](C(C)C)NC1=O` showed a growth at 0.8 µM [1] of 83%, a GI50 [2] of 1150 nM and a TGI ([2]; read-out: pTGI (converted)) of 2190 nM. It also gave a growth at 8 µM [3] of -95%, a GI50 [4] of 1410 nM and an LC50 [4] of 6170 nM. The TGI ([4]; read-out: pTGI (converted)) was 2950 nM, the growth at 80 µM [5] was -62% and the growth at 0.8 µM [6] was 96%. For the same compound, the growth at 0.008 µM [7] was 108%, the growth at 0.8 µM [8] was 87% and the growth at 80 µM [9] was -100%. The GI50 [10] was 1200 nM, the LC50 [10] was 4370 nM and the TGI ([10]; read-out: pTGI (converted)) was 2290 nM. For the same compound, the GI50 [11] was 513 nM, the LC50 [11] was 3310 nM and the TGI ([11]; read-out: pTGI (converted)) was 1450 nM. For the same compound, the LC50 [12] was 4070 nM, the GI50 ([12]; read-out: GI50) was 1120 nM and the TGI ([12]; read-out: TGI) was 2140 nM. It also gave a GI50 ([12]; read-out: pGI50 (converted)) of 1120 nM, a TGI ([12]; read-out: pTGI (converted)) of 2140 nM and a growth at 80 µM [13] of -2%. The growth at 0.08 µM [14] was 102%, the GI50 [15] was 1260 nM and the growth at 8 µM [16] was -82%. It also gave a growth at 80 µM [17] of -100%, a growth at 8 µM [18] of -100% and a growth at 80 µM [19] of -14%. It also gave a growth at 80 µM [20] of -98%, a growth at 0.8 µM [21] of -66% and a growth at 8 µM [22] of -92%. The GI50 ([23]; read-out: GI50) was 135 nM, the GI50 ([23]; read-out: pGI50 (converted)) was 135 nM and the growth at 0.8 µM [24] was -54%. For the same compound, the growth at 0.008 µM [25] was 101%, the GI50 ([26]; read-out: GI50) was 167 nM and the GI50 ([26]; read-out: pGI50 (converted)) was 166 nM. It also gave a growth at 0.008 µM [27] of 99%, a growth at 8 µM [28] of -64% and a growth at 8 µM [29] of -77%. It also gave a growth at 8 µM [30] of -96%, a growth at 8 µM [31] of -94% and a growth at 0.008 µM [32] of 104%. The growth at 0.8 µM [33] was 21%, the growth at 80 µM [34] was -88% and the GI50 [35] was 1480 nM. For the same compound, the TGI ([35]; read-out: pTGI (converted)) was 2880 nM, the Activity [36] was “Toxic” and the growth at 0.8 µM [37] was 91%. It also gave a growth at 0.08 µM [38] of 100%, a growth at 0.008 µM [39] of 90% and a growth at 0.08 µM [40] of 99%. The growth at 0.8 µM [41] was 87%.
